Screens deposited in PubChem BioAssay by several laboratories.
This is a sample that favours compounds with a hit; in the whole collection about 1.7% have one here.
EBNA-1 inh = blocks EBNA-1 binding to DNA; EBNA-1 DNA binding, fluorescence polarization; inhibition, % at 14.8 µM; 0.34% of 300,000 active; AID 1950; in the data active means inhibition above about 28%
ZTA counter = ZTA (EBV) inhibition in EBNA-1 counter-screen; P03206; ZTA-DNA binding, fluorescence polarization; inhibition, % at 11 µM; 0.15% of 320,000 active; in the data active means inhibition above about 33%
PREPL inhibitor = inhibitors of human prolyl oligopeptidase-like enzyme PREPL; Q4J6C6; recombinant PREPL, fluorescence polarization activity-based probe; inhibition, % at 5.96 µM; 0.68% of 320,000 active; in the data active means inhibition above about 43%;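 further: 0% = enzyme with DMSO and 100% = wells lacking enzyme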
Apaf-1 inh = inhibitors of human Apaf-1 apoptosome; reconstituted apoptosome caspase-3 activity, DEVD-Rh110 fluorescence; inhibition, % at 20 µM; 0.71% of 330,000 active; active means inhibition of at least 40% at 20 µM;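 further: plate controls were DMSO wells for no effect and DEVD-CHO caspase inhibitor wells for full effect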
Target sequence (O14727 whole entry, looked up): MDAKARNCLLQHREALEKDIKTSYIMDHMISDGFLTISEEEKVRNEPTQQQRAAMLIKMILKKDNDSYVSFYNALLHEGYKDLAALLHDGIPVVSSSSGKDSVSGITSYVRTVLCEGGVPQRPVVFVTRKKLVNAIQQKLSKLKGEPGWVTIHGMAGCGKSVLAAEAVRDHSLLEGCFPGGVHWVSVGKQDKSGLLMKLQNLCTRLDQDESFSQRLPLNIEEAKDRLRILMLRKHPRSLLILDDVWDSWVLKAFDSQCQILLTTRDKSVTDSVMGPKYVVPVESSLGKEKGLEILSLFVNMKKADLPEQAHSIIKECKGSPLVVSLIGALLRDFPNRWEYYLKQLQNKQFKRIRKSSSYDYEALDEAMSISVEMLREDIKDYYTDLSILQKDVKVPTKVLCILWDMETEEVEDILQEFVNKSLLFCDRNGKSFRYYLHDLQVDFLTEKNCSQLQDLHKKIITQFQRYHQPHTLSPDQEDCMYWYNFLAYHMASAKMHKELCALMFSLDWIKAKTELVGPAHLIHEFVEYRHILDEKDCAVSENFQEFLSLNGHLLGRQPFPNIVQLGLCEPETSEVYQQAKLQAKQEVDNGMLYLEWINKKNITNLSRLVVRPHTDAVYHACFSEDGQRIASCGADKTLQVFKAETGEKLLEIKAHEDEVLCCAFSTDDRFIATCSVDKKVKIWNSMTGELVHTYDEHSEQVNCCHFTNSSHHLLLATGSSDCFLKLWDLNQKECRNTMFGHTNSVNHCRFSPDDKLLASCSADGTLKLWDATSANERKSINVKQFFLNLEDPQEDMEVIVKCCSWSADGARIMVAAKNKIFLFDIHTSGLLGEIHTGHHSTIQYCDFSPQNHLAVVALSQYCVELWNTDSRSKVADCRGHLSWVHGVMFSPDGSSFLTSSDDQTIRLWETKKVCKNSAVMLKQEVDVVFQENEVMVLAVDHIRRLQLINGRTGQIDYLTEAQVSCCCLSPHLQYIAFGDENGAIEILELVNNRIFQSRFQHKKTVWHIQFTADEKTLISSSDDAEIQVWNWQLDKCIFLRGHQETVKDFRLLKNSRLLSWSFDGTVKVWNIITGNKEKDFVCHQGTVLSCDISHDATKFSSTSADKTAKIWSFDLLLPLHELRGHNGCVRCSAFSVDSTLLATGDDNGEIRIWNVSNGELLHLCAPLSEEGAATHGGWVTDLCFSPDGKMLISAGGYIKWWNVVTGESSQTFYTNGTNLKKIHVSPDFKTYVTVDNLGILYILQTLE
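Medium: Hepes buffer, pH 7.5 / System: biochemical Apaf-1 apoptosome reconstitution / Measured by: Rh110 fluorescence, excitation 480 nm, emission 540 nm / Times: compound with Apaf-1, dATP, procaspase-3 30 min, then 50 min reaction, room temperature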
UBC13 inh = human UBC13 polyubiquitination inhibition; P61088; inhibition, % at 20 µM; AID 485273; 0.47% of 330,000 active; UBC13 polyubiquitin chain formation, TR-FRET; in the data active means inhibition above about 45%, passing the limit was not always enough
Zta DNA confirm = EBV ZTA DNA binding inhibition, confirmation; shares compounds with ZTA counter; Zta-ZRE DNA binding, fluorescence polarization; inhibition, % at 11.1 µM; 30% of 320 active; AID 2361;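 active means mean inhibition across triplicate runs above the hit threshold derived for the original primary screen, cut at about 33% in these data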;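 further: 0% = Zta with DMSO and 100% = wells lacking Zta protein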
EBNA-1 counter = blocks EBNA-1 DNA binding in ZTA counter-screen; shares compounds with ZTA counter; fluorescence polarization; inhibition, % at 14.8 µM; 320 tested, under 10 active; AID 2362; call rule not given here
Starred values were filed as active, the others as inactive; · = no result given; ! = a repeat was not active.

SMILES	EBNA-1 inh	ZTA counter	PREPL inhibitor	Apaf-1 inh	UBC13 inh	Zta DNA confirm	EBNA-1 counter
CCOc1ccccc1N(C(=O)c1snc(C(N)=O)c1N)C(C(=O)NC1CCCC1)c1ccco1 (stereo not given)	-12.1	-0.2	15.1	3.1	6.2	·	·
NC(=O)C1CCN(C2=C(NS(=O)(=O)c3ccccc3)C(=O)c3ccccc3C2=O)CC1	8.2	0.5	-1.2	21.5	-87.9	·	·
C=CCN(c1ccccc1OC)S(=O)(=O)c1cccc(C(=O)NC2=NCCS2)c1	·	·	1.2	9.5	8.8	·	·
COc1ccc(-c2nc(N)n(C(=O)c3cccs3)n2)cc1	9.8	79.0*	-3.4	-16.9	9.1	-6.2	-9.7
COc1cc(C(=O)Sc2ccc(Cl)cc2)cc(OC)c1OC	3.0	-10.2	18.0	-11.5	3.4	·	·
CCOC(=O)C1Nc2ccc(C(=O)O)cc2C2C=CCC12 (stereo not given)	4.8	60.1*	8.1	-5.9	-9.3	23.1	-13.2
CCOc1ccc(N2C(=O)/C(=C/c3ccccc3)N=C2SC)cc1	-0.6	41.6*	0.2	-18.8	-1.9	1.3	-4.4
O=c1c(Cl)c(Cl)cnn1Cc1ccccc1Cl	3.5	34.2*	-5.5	·	·	4.4	-0.7
O=C(CCN1C(=O)/C(=C\c2ccco2)SC1=S)Nc1ccc(C(=O)O)c(O)c1	-0.9	44.4*	-0.3	-3.8	-16.7	9.1	7.0
COc1ccc(-c2cc(C#N)nc(N3CCN(C)CC3)n2)cc1	-2.0	-1.6	-48.2	8.0	-8.0	·	·
CC(C)=CCc1c2c(c3occ(-c4ccc(O)cc4)c(=O)c3c1O)C=CC(C)(C)O2	1.7	35.4*	12.4	9.5	15.8	9.3	1.6
CCCOc1ccc(-c2csc3ncn(Cc4ccc(C(=O)O)cc4)c(=O)c23)cc1	12.2	42.8*	-3.7	2.4	-3.3	4.8	3.9
O=c1cc(-c2ccccc2)[nH]n2cnnc12	-9.9	-13.7	3.6	3.2	4.7	·	·
COc1cc(C(=O)N2CCN(C(=O)C3CCCO3)CC2)cc(OC)c1OC (stereo not given)	·	1.7	0.2	-4.9	6.4	·	·
O=C(NCc1ccccc1)c1ccc2c(c1)S(=O)(=O)c1cc(Cl)ccc1C2=O	·	-3.0	34.2	11.4	14.5	·	·
OCCN1CCN(CC/C=C2/c3ccccc3CSc3ccccc32)CC1	-6.4	-8.0	-22.3	-1.0	7.6	·	·
COc1ccccc1CNC(=O)c1csc(Cc2ccc(Cl)cc2)n1	6.8	4.2	-19.6	9.6	10.1	·	·
O=C(Nc1cccc2ccccc12)NC1CCCCC1O (stereo not given)	-1.9	57.6*	17.7	2.8	10.7	-4.7	-6.1
CCOC(=O)C1(Cc2ccccc2)CCN(Cc2cccn2-c2nccs2)CC1	-0.5	34.1*	-9.2	-15.5	3.0	-13.4	-8.5
Nc1nnnn1/N=C/c1ccc(F)cc1	-6.1	51.9*	19.5	9.5	1.3	-1.0	-16.5
Nc1c(O)ccc2c1C(=O)c1ccccc1C2=O	9.5	40.5*	15.5	·	·	34.5*	6.4
COc1ccc(/C=C2\N=C(SC)N(c3ccccc3OC)C2=O)cc1	-1.6	5.0	-1.4	13.6	8.3	·	·
COc1cccc(-c2cc(C(F)(F)F)n3nc(N)nc3n2)c1	-4.0	-4.2	-4.8	-44.3	1.8	·	·
CCCCN(CC)C(=O)c1ccc(Cl)cc1	-3.0	-14.7	-8.0	-11.0	4.7	·	·
COc1ccc(N2CCN(C(=O)Cc3coc4cc(C)ccc34)CC2)cc1	-5.9	10.0	19.0	-1.5	-7.5	·	·
SMILES	EBNA-1 inh	ZTA counter	PREPL inhibitor	Apaf-1 inh	UBC13 inh	Zta DNA confirm	EBNA-1 counter
Cc1cccc(CN2C(=O)/C(=C\c3ccc(C(=O)NCCCN4CCN(C)CC4)cc3)Oc3ccccc32)c1	5.4	69.7*	-90.4	52.5*	67.8*	49.8*	-9.7
O=c1cc(NCCCO)c2ccccc2o1	-2.3	2.2	9.1	12.3	-3.0	·	·
O=C(O)CCn1cc(/C=C/C(=O)c2ccc(Cl)cc2)c(-c2ccc(Br)cc2)n1	11.4	45.2*	-8.4	·	·	30.5	-4.1
c1ccc2[nH]c(CSc3nccs3)nc2c1	-0.8	-5.1	20.9	-3.5	-8.5	·	·
COc1cc(NC(=O)C2=C(N3CCOCC3)/C(=C\c3ccc(N(C)C)cc3)CCC2)cc(OC)c1OC	4.9	100.5*	5.4	7.9	-6.1	-5.3	-3.2
Cc1cc2nn(-c3ccc(F)cc3)nc2cc1N	6.9	-14.7	6.9	30.8	-6.6	·	·
O=C(COc1ccccc1/C=C\c1[nH]c(=O)[nH]c(=O)c1[N+](=O)[O-])Nc1ccccc1	-5.2	48.4*	-6.8	·	·	71.6*	-0.7
CC(=O)c1cccc(NC(=O)NNC(=O)c2ccc3ccccc3c2)c1	9.6	76.4*	1.7	7.4	8.1	-10.3	-4.8
Cc1[nH]c2ccccc2c1CC#N	-1.0	4.0	1.9	4.9	7.3	·	·
CC(C(=O)O)N1C(=O)/C(=C/C=C/c2ccco2)SC1=S (stereo not given)	25.8	57.7*	12.0	47.0*	35.3	73.0*	9.4
Cc1ccc(S(=O)(=O)/N=C2/C=C(Sc3ncn[nH]3)C(=O)c3ccccc32)cc1	0.4	41.0*	6.4	·	·	74.9*	-9.6
O=C(Cc1ccc(S(=O)(=O)N2CCCCC2)cc1)NCc1ccc(Cl)cc1	·	5.2	14.2	1.3	13.5	·	·
CCCCn1c(N)c(N(CCOC)C(=O)CCCc2nc3ccccc3c(=O)[nH]2)c(=O)[nH]c1=O	1.8	136.5*	-0.3	-8.0	3.7	3.2	1.2
Cc1cc(C(=O)O)ccc1-n1c(C)ccc1C	23.4	55.3*	5.0	25.2	18.1	56.7*	9.3
O=C(NC(NC1CCS(=O)(=O)C1)C(=O)c1cccs1)c1ccccc1 (stereo not given)	8.7	1.1	0.5	-9.9	4.7	·	·
COc1ccc(NC(=O)C2(c3ccccc3)CCCC2)cc1	-8.5	2.2	-1.1	5.0	7.3	·	·
O=C(NCc1ccc2c(c1)OCO2)C(=O)NCC1OCCN1S(=O)(=O)c1ccc(Br)cc1 (stereo not given)	3.6	19.3	-0.6	17.1	5.7	·	·
O=C(Nc1ccc2c(c1)CCCN2C(=O)c1cccs1)c1c(F)cccc1Cl	-10.8	42.3*	7.9	17.3	-4.3	2.8	-2.9
COc1ccc(C(=O)NCCc2ccc(C)cc2)cc1OC1CCN(C(C)=O)CC1	-1.6	-6.7	4.4	1.5	3.1	·	·
CCN(CC)S(=O)(=O)c1ccc2c(c1)nc(CCC(=O)O)n2C	5.9	16.1	-4.3	-24.4	8.0	·	·
Cc1cc2c(cc1C)C(c1ccccc1Br)CC(=O)N2 (stereo not given)	3.6	33.2*	1.3	9.1	6.1	-4.9	-5.5
